From PubChem
CHRM5 agonist = human M5 muscarinic receptor agonists, primary screen, CHO-K1 cells, Fluo-8 calcium fluorescence. Muscarinic acetylcholine receptor M5 (Homo sapiens), P08912. CHO-K1 hM5 cells; 0% DMSO wells, 100% maximal acetylcholine response. activation, % at 3 µM. 360,000 compounds, 0.19% hits. AID 624037, 2012;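 active = activation above the run's mean over test compounds plus 3 SD, cut at about 23% in these data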;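 also: signal is peak over basal fluorescence ratio across the kinetic read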
Target sequence (P08912 whole entry, looked up): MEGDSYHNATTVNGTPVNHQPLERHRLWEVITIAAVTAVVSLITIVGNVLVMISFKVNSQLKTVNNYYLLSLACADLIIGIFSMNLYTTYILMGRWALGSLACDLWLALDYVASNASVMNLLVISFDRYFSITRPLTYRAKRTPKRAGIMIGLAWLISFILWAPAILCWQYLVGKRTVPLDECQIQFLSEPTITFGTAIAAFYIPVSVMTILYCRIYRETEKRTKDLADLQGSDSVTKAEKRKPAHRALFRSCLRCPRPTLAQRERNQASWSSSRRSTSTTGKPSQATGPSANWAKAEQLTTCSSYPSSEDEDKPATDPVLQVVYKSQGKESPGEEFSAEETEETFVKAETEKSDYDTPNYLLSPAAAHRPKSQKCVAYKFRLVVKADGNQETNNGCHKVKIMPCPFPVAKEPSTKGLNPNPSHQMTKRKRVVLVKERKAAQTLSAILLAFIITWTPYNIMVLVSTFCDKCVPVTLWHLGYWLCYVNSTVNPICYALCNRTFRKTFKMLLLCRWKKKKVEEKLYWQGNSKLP
M4 ag = human M4 muscarinic receptor agonists, primary screen, CHO-K1 cells, Fluo-8 calcium fluorescence. activation, % at 3 µM. Muscarinic acetylcholine receptor M4 (Homo sapiens), P08173. 360,000 compounds, 0.14% hits. CHO-K1 hM4/Gqi5; vehicle 0%, full acetylcholine response 100%;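 active = activation above the run mean over all test wells plus 3 SD, cut at about 32% in these data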;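 also: peak over basal fluorescence ratio per well then scaled between controls; 0% = DMSO wells and 100% = acetylcholine at EC100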
M4 antag = human M4 muscarinic receptor antagonists, primary screen, CHO cells, Fluo-8 calcium fluorescence; 360,000 compounds, 0.73% hits; CHO-hM4 cells, ACh EC80; inhibition, % at 3 µM; Muscarinic acetylcholine receptor M4 (Homo sapiens), P08173; AID 624125, 2012;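 active = inhibition above its plate's cutoff, the mean inhibition of sample wells plus 3 SD, cut at about 27% in these data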;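 also: 0% = acetylcholine EC80 with DMSO and 100% = DMSO without agonist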
CHRM5 PAM = human M5 muscarinic receptor positive allosteric modulators, primary screen, CHO-K1 cells, Fluo-8 calcium fluorescence. Muscarinic acetylcholine receptor M5 (Homo sapiens), P08912. CHO-K1 hM5, ACh EC20 PAM; 0% = ACh EC20, 100% = ACh EC100. activation, % at 3 µM. 360,000 compounds, 0.3% hits. AID 624038, 2012;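 active = activation above the run cutoff, the mean activation of all test compounds plus 3 SD, cut at about 18% in these data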
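System – CHO-K1 hM5 cells · Compound – 3 µM, single dose · Incubation – compound preincubation 140 s before EC20 acetylcholine addition · Technique – Fluo-8 calcium fluorescence · Measure – Max/basal fluorescence ratio as % of EC20–EC100 ACh window · Benchmarks – low control EC20 acetylcholine (0%), high control EC100 acetylcholine (100%) · Replication – singlicate, one well per test compound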
CHRM5 antagonist = human M5 muscarinic receptor antagonists, primary screen, CHO cells, Fluo-8 calcium fluorescence; CHO-hM5 cells, ACh EC80; inhibition, % at 3 µM; 360,000 compounds, 0.59% hits;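 active = inhibition above a per-plate cutoff, the mean of that plate's test compounds plus 3 SD, cut at about 27% in these data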;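 also: 0% = acetylcholine EC80 with DMSO and 100% = DMSO without agonist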
M4 PAM = human M4 muscarinic receptor positive allosteric modulators, primary screen, CHO-K1 cells, Fluo-8 calcium fluorescence; CHO-K1 hM4/Gqi5, ACh EC20; 0% = ACh EC20, 100% = maximal ACh; activation, % at 3 µM; 360,000 compounds, 0.4% hits;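 active = activation above its plate's cutoff, the mean activation of sample wells plus 3 SD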
* = called active by the depositor; ! = not active in a repeat. Shown are actives, neighbours in structure and some others; about 1.9% of the full set was active somewhere.

SMILES	CHRM5 agonist	M4 ag	M4 antag	CHRM5 PAM	CHRM5 antagonist	M4 PAM
COC(=O)c1c(C)oc2ccc(N(C(=O)c3ccncc3)S(=O)(=O)c3ccc4ccccc4c3)cc12	1	7	33*	-15	25	-10
C[C@@H](NC(=O)c1cc2c([nH]c3ccccc32)c(-c2ccccc2)n1)C(=O)O	-3	0	5	4	5	-4
Cc1ccc(CNC(=O)COC(=O)c2ccc(S(=O)(=O)N3CCCC3)cc2)cc1	-8	2	0	22*	2	2
C[n+]1cn(CC(O)COCc2ccccc2)c2ccccc21 (stereo unspecified)	-2	1	-8	0	-1	1
CC(C)(C)n1nc2c(c1NC(=O)c1ccc(C(F)(F)F)cc1)CS(=O)(=O)C2	-3	3	-1	0	9	10
Fc1cccc(Cl)c1CN1CCN(c2nc3ccccc3s2)CC1	-2	0	2	-5	16	-4
CCOc1ccc(C(=O)NCCCn2ccnc2)cc1	-7	0	3	18*	0	5
O=C(COC(=O)c1cc2ccccc2cc1O)NCc1ccccc1	7	2	-6	18*	-8	1
CC(=O)c1csc(CS(=O)(=O)c2ccccn2)n1	4	12	12	20*	26	-11
Cc1cnc(NC(=O)NCC2CCCC(CNC(=O)Nc3ncc(C)s3)C2)s1 (stereo unspecified)	2	20	9	27*	17	48*
CCCCN1C(=N)N([C@@H](C)CN2CCC[C@H]2CN2C(N)=NC[C@@H]2Cc2ccccc2)C[C@H]1Cc1ccccc1	-14	1	40*	-31	15	-15
CCN1CCN(Cc2ccc(NC(=O)Nc3ccccc3)cc2)CC1	-2	1	-12	-4	-3	1
O=C1CSC2(C(=O)N3CCCc4cccc2c43)N1c1cccc(C(F)(F)F)c1 (stereo unspecified)	-12	-2	50*	-18	30*	-32
O=C(c1cccc(S(=O)(=O)N2CCOCC2)c1)N1CCC(Cc2ccccc2)CC1	1	5	-19	-2	1	5
CCCCCCCCCCCCCCCC[n+]1cccc2ccccc21	-8	-1	52*	-20	64*	-15
CC(C)CCOc1cccc(OCC(=O)Nc2ccncc2)c1	9	20	21	-14	33*	-12
CC1=CC(C)C(/C=N/N=C(N)N)C(C)C1 (stereo unspecified)	0	0	3	21*	-13	3
CCCCNC(=O)c1ccc(SCC(=O)N(CC)CC)c([N+](=O)[O-])c1	6	1	-13	19*	-12	4
Cc1cc(C)c2c(=O)n(CC(=O)Nc3cccc(Cl)c3C)sc2n1	28*	67*	70*	-9	21	-37
CCC(C)C(=O)Nc1nnc(SCC(=O)N2C(C)CCCC2C)s1 (stereo unspecified)	-3	1	-3	-1	2	-1
CCCCSc1nc2ccc(Nc3nc(N4CCOCC4)nc(N4CCOCC4)n3)cc2s1	3	-1	16	-3	-9	24*
Cc1ccc2oc(C(=O)N3CCN(CC(=O)NC(C)C)CC3)c(C)c2c1	1	-1	4	0	3	-2
CCCCCCCCN1C(=O)[C@H](CC(=O)NCCc2ccccc2OC)C[C@@]2(C(=O)OCC)CCCC=C12	-7	-1	-15	-9	5	-4
CCOc1ccc(OCC(=O)N2CCOCC2)cc1	-2	0	5	-5	2	1
COc1cc(C)ccc1S(=O)(=O)NC(=O)C1(C)CCN1C(=O)Cc1ccc(C(C)(C)C)cc1 (stereo unspecified)	-1	1	0	-3	3	3
SMILES	CHRM5 agonist	M4 ag	M4 antag	CHRM5 PAM	CHRM5 antagonist	M4 PAM
CCN(CC)CC(=O)Nc1c(C)cccc1C	-1	0	27*!	-6	0	-11
CC(C)(C)c1ccc(-n2nc(C#N)c(Cl)cc2=O)cc1	-2	5	54*	0	33*	-5
COC(=O)[C@]1(Cc2ccccc2)N[C@H](CN(C)C(=O)Nc2ccc(Cl)cc2)[C@@H]2C(=O)N(Cc3ccccc3)C(=O)[C@@H]21	1	11	-4	-6	3	-2
O=S(=O)(Nc1ccccc1)c1ccc(NS(=O)(=O)c2c(F)cccc2F)cc1	-4	1	-19	4	2	17
CC(=O)Nc1ccc(NC(=O)c2nc(S(=O)(=O)Cc3cccc(C)c3)ncc2Cl)cc1	-6	0	18	-7	17	-7
Cc1ccc(N(C(=O)CNC(=O)c2ccco2)C(C(=O)NC2CCCC2)c2cccnc2)c(C)c1 (stereo unspecified)	-2	3	2	-2	12	-4
CSc1ccc(CCNC(=O)Cn2ncc3c([nH]c4ccccc43)c2=O)cc1	-4	2	16	-3	19	15*
CCCN(CC(=O)Nc1ccccc1C)C(=O)c1ccc(N2CCCCC2)c([N+](=O)[O-])c1	4	3	-8	4	7	2
CN(Cc1cccnc1)C(=O)c1cc(COc2ccc3c(c2)CCCC3)on1	-1	15	0	-18	33*	-12
O=C(O)C1CCCN1S(=O)(=O)c1ccccc1 (stereo unspecified)	1	2	-7	26*	-9	39*
CCN(CC)CC(=O)Nc1c(C)cc(C(C)(C)C)cc1C	-4	0	-7	-7	-2	0
Cc1ccc(Cn2c(N/N=C/c3ccncc3)nc3c2c(=O)n(C)c(=O)n3C)cc1	-5	3	-6	1	0	-1
Oc1cnn(-c2ccccc2)c1	-3	2	12	3	13	31*
O=C(O)c1cccc(S(=O)(=O)NCCC(c2ccccc2)c2ccccc2)c1	-7	1	-26	12	0	23*
Cc1cccc(OCc2n(CC(=O)OC3CC(C)CCC3C(C)C)c3ccccc3[n+]2C)c1 (stereo unspecified)	-9	3	39*	-20	40*	-17
CC(=O)c1ccc(N2CCN(C(=O)c3ccc(Cl)c(NC4=NC5CS(=O)(=O)CC5S4)c3)CC2)cc1 (stereo unspecified)	-1	16	17	21*	29*	48*
Cc1cc(N2CCCC2)c(F)cc1/C=C\[N+](=O)[O-]	25*	30	11	-13	64*	-9
